Screening results deposited in PubChem BioAssay by Johns Hopkins Ion Channel Center.
MrgX1 agonist = agonists of human MrgX1 receptor, primary screen, HEK293 cells, Fluo-4 calcium flux; Mas-related G-protein coupled receptor member X1 (Homo sapiens), Q96LB2; Fluo-4 calcium fluorescence, agonist mode; hits give high values; B-score at 10 µM; 310,000 tested, 0.44% active;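 active = calcium response B-score plate-corrected fluorescence ratio at least 3 library SD, with starting fluorescence B-score inside 5 SD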
Target sequence (Q96LB2 whole entry, looked up): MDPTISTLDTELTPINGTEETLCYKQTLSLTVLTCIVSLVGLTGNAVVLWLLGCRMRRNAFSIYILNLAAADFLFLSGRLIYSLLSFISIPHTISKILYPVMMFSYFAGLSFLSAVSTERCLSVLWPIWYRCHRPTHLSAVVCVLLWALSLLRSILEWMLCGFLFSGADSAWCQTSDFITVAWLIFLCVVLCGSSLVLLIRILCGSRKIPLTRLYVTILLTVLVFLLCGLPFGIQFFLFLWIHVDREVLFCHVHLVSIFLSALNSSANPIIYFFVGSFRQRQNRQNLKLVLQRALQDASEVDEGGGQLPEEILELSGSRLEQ
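Material: MrgX1-expressing HEK293 cells / Dosing: compound as first of three additions / Incubation: overnight seeding, then 1 h dark dye loading / Signal: Fluo-4 NW calcium fluorescence / Evaluation: B-scored fluorescence response ratio / Benchmarks: positive and negative control wells on each plate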
RGS4 act = RGS4 potentiators or activators, primary screen, cell-based, HEK293 M3R inducible RGS4, calcium flux | carbachol calcium flux Fluo4; hits give low values | B-score at 10 µM | 310,000 tested, 0.92% active | AID 463111, 2010;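 active = B-score of the integrated calcium signal more than 4 SD below the library mean, with starting fluorescence not abnormally high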;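 note: negative B-score means reduced calcium response which marks RGS4 activation or potentiation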
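Also added: carbachol at ECmax as muscarinic agonist stimulus; Assay system: HEK293 cells with stable M3R and inducible RGS4; Timing: overnight RGS4 induction, 30 min dye load 37 °C, 20 min compound RT; Measured by: Fluo4-AM (2 µM) calcium-flux fluorescence, kinetic read.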
MrgX1 allo act = positive allosteric modulators of MrgX1, primary screen, HEK293 cells, Fluo-4 calcium flux. FDSS; hits give high values. 310,000 tested, 0.63% active. Mas-related G-protein coupled receptor member X1 (Homo sapiens), Q96LB2. B-score at 10 µM;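 active = plate-corrected calcium response at least 3 library SD above typical, normal starting fluorescence, not activating the receptor alone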;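 note: compound read alongside a low EC10 to EC30 dose of BAM8-22 agonist; peak minus trough fluorescence over baseline measured at the second addition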
MrgX1 antag = antagonists of human MrgX1 receptor, primary screen, HEK293 cells, Fluo-4 calcium flux | Mas-related G-protein coupled receptor member X1 (Homo sapiens), Q96LB2 | BAM8-22 antagonism; hits give low values | B-score at 10 µM | 310,000 tested, 1.3% active | AID 588676, 2011;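 active = calcium-response B-score plate-corrected more than 3 library SD below zero, starting fluorescence within 5 deviations, no agonist response on first addition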;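 note: peak minus trough fluorescence over baseline after final BAM8-22 challenge near maximal dose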
RGS4 inh = RGS4 inhibitors, primary screen, cell-based, HEK293 M3R inducible RGS4, calcium flux. Fluo-4 calcium flux; hits give high values; triggered by carbachol at its EC20. B-score at 10 µM. AID 463165, 2010. Regulator of G-protein signaling 4 (Homo sapiens), P49798. 310,000 tested, 0.45% active;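 active = B-score, a plate-corrected calcium signal, over three deviations above library mean, with baseline fluorescence within five deviations of library mean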;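 note: RGS4 expression induced by doxycycline in cells with stable M3 receptor; B-score is computed from the integrated fluorescence ratio over baseline after carbachol; higher B-score means a larger calcium signal and so more RGS4 inhibition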
Target sequence (P49798 whole entry, looked up): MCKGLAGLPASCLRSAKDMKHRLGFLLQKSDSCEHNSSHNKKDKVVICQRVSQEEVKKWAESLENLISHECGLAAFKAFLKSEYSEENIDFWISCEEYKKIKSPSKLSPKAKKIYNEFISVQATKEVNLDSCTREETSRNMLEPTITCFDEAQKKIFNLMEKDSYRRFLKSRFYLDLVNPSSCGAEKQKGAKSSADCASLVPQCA
RGS4 act valid = reduced carbachol calcium response, RGS4-induced M3R cells, confirmation, RGS4 activator project, cell-based, HEK293 M3R/RGS4 inducible, calcium flux, duplicate; shares compounds with RGS4 act; carbachol calcium flux Fluo4; inhibition, % at 10 µM; 1,100 tested, 89% active;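 active = inhibition above 3 SD of the buffer control wells, cut at about 41% in these data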;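 note: signal is the integrated peak-minus-minimum Fluo4 fluorescence over baseline ratio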
M3R Ca counter = activity in cells without induced RGS4 expression | shares compounds with RGS4 act | 1,100 tested, 82% active | HEK293 M3R non-induced RGS4, Fluo4 calcium flux; after carbachol challenge at its EC90 | AID 602283 | inhibition, % at 10 µM;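 active = inhibition exceeding 3 SD of buffer-only control wells, cut at about 26% in these data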;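 note: percent drop in integrated peak-minus-baseline over baseline Fluo4 ratio after carbachol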
* marks the source's active call; other numbers are inactive results; i = inactive; / = not tested or not shown. In the library only some 3.5% were active in any assay of this set; here they are far more common.

SMILES	MrgX1 agonist	RGS4 act	MrgX1 allo act	MrgX1 antag	RGS4 inh	RGS4 act valid	M3R Ca counter
Cc1nn(CC(=O)NCc2ccco2)c(C)c1[N+](=O)[O-]	i	i	i	i	i	/	/
Cc1nc(N2CCN(Cc3ccccc3)CC2)nc2c1C(=O)CC(c1ccco1)C2 (stereo not given)	i	-8.44*	i	i	i	0.0	0.0
Oc1ccc2ccccc2c1CN1CCN(c2ccccc2F)CC1	/	i	/	/	i	/	/
C=CCOC(=O)C1=C(C)NC(SCC)=C(C#N)C1c1ccc(Cl)cc1 (stereo not given)	i	-7.64*	i	i	i	93.0*	84.3*
CCOC(=O)C1C(=O)C=C(c2cccc(NS(C)(=O)=O)c2)CC1c1ccco1 (stereo not given)	i	i	i	i	i	/	/
CCn1ncc(CNC(=O)C2(C)CC2(Cl)Cl)c1C (stereo not given)	i	i	i	i	i	/	/
CCOC(=O)C(C(C)=O)c1c(Br)c(O)c(O)c2c(C(=O)c3ccc(C)cc3)coc12 (stereo not given)	i	-9.24*	i	i	i	41.5*	38.8*
O=C1CC(N2CCN(C/C=C/c3ccccc3)CC2)C(=O)N1Cc1cccs1 (stereo not given)	i	-7.91*	i	i	i	93.5*	25.8*
CSc1ccc(S(=O)(=O)N2CCN(Cc3ccc4c(c3)OCO4)CC2)cc1	i	-9.9*	i	i	i	92.5*	91.3*
Cc1cc(C)nc(/N=C(\N)N(Cc2ccccc2)Cc2ccccc2)n1	i	-8.47*	i	i	i	92.0*	95.3*
CCn1c(N2CCN(Cc3ccc([N+](=O)[O-])cc3)CC2)nc2ccccc21	i	i	i	i	i	/	/
Oc1ccccc1C1CC(c2cccs2)=NC(c2ccc(Cl)cc2)N1 (stereo not given)	i	i	7.42*	i	i	/	/
COc1ccc(Br)cc1C(=O)NC(=S)Nc1ccc(CN2CCOCC2)cc1	i	-9.75*	i	i	i	92.0*	87.3*
COc1cc(C2NC(=O)NC(c3ccccc3)=C2C(C)=O)c(Cl)cc1OCC(=O)O (stereo not given)	i	i	i	i	i	/	/
COc1ccc(/C=N/NC(=O)c2ccccc2OCc2ccccc2)c(OC)c1	i	-11.2*	i	i	i	94.0*	75.8*
CCCN1C(=O)/C(=C/c2ccc(N3CCCC3)c(C)c2)NC1=S	46.9*	i	i	i	i	/	/
COc1cc(/C=C2\NC(=S)N(C)C2=O)ccc1O	i	i	i	i	i	/	/
C[n+]1cccc2ccc3c(c21)OC(N)=C(C#N)C3c1ccccc1 (stereo not given)	i	-11.8*	i	i	i	76.5*	83.8*
O=c1c2ccccc2c(-c2n[nH]c(=S)o2)nn1Cc1ccccc1	i	i	i	i	i	/	/
COc1ccc(S(=O)(=O)N2CCN(Cc3ccc4c(c3)OCO4)CC2)cc1	i	-10.6*	i	i	i	61.5*	83.8*
COc1ccc(CNC(=O)CN(Cc2ccco2)C(=O)CNS(=O)(=O)c2ccc(F)cc2)cc1	i	i	i	i	i	/	/
C[n+]1c2n(c3ccccc31)N=C(c1cc(C(C)(C)C)c(O)c(C(C)(C)C)c1)CS2	i	-13.4*	i	-8.65*	i	94.5*	82.8*
CCCCOc1ccc(S(=O)(=O)n2c(C)nc3ccccc32)cc1	i	-8.3*	i	i	i	93.0*	95.8*
CC(=O)N1N=C(c2ccc(C)cc2)OC1c1ccc(Br)cc1 (stereo not given)	i	i	i	i	i	/	/
CCN(CC)CCC(=O)N1c2ccccc2Sc2ccc(Cl)cc21	i	i	i	i	i	/	/
SMILES	MrgX1 agonist	RGS4 act	MrgX1 allo act	MrgX1 antag	RGS4 inh	RGS4 act valid	M3R Ca counter
Fc1cccc(-c2cc3nc4c(c(NCc5ccco5)n3n2)CCCC4)c1	i	-8.14*	i	i	i	86.0*	44.8*
CC(OC(=O)c1ccc(=O)n(Cc2ccccc2)n1)C(=O)Nc1cccc(Cl)c1 (stereo not given)	i	i	i	-5.28*	i	/	/
CS(=O)(=O)N1N=C(c2ccccc2)CC1c1ccc2c(c1)OCO2 (stereo not given)	i	i	i	i	i	/	/
NS(=O)(=O)c1ccc(CNC(=O)Cc2ccccc2[N+](=O)[O-])cc1	i	i	i	i	i	/	/
O=C(OCC(=O)N1CCN(c2ccccc2)CC1)c1ccc(O)cc1O	i	i	i	i	i	/	/
Cn1c(CN2CCCCC2)nc2cc(NC(=O)c3ccc(Cl)cc3)ccc21	i	i	i	i	i	/	/
CCCCNc1c(-c2ccc(-c3cccc(Cl)c3)cc2)nc2ccccn12	i	i	i	i	i	/	/
COc1ccc2c(c1)Cc1sc(NC(C)=O)nc1-2	i	i	i	i	i	/	/
CN1CCN(/N=C/c2ccc(-c3ccccc3)cc2)CC1	i	i	i	i	i	/	/
CCOC(=O)COc1cccc2c(=O)n(CC(=O)N3CCCCC3)ccc12	i	i	i	i	i	/	/
Cc1nn(C(C)C)c(C)c1CN1CCCC(C(=O)c2cccc(OC(C)C)c2)C1 (stereo not given)	i	-8.39*	i	i	i	70.5*	83.8*
CCOc1ccccc1NC(=S)NCc1cccn1C	i	i	i	i	i	/	/
O=c1c2ccccc2nc2c3ccccc3c(NCc3cccnc3)nn12	i	i	i	i	i	/	/
COc1ccc(/C=C/CN2CCC(CO)(Cc3ccccc3Cl)CC2)cc1	i	-9.73*	i	i	i	89.0*	39.8*
CCN(CC)CCCNC(=O)c1cc2c(Cl)nc3ccccc3c2s1	i	-7.7*	i	i	i	68.0*	83.8*
Cc1c(C(=O)NNS(=O)(=O)c2ccccc2Cl)sc(=S)n1C	i	i	i	i	i	/	/
O=C(NCCc1ccc(F)cc1)c1cccc(NC(=O)c2ccccc2)c1	i	-7.66*	i	i	i	55.5*	0.0
